According to ChEMBL document CHEMBL1123282, “Antiinflammatory activity of substituted 6-hydroxypyrimido[2,1-f]purine-2,4,8(1H,3H,9H)-triones. Atypical nonsteroidal antiinflammatory agents” (J Med Chem, 1986):

What was measured:
[1] = Plasma level data at a dose of 36 mg/kg, po after 0.5 hr; format: ADME, organism-based; design: dose 36 mg/kg, route oral; conditions: read-out: Plasma level
Outline: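 Male Lewis rats get a single iv or oral dose of the sodium salt, suspended in 0.4% (w/v) methyl cellulose. Plasma drug levels are measured by HPLC at the timed points and given as mean ± SD, n = 3.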

Rattus norvegicus [2] = experiment: Compound was tested in vivo against chronic adjuvant arthritic rat by therapeutic inhibition 2 degree paw. Relative potency with respect to (8-Benzyl-5-hydroxy-1,3-dimethyl-6-propyl-1H,8H-1,3,4b,8,9-pentaaza-fluorene-2,4,7-trione); format: functional
Rattus norvegicus [3] = experiment: Compound was tested for intestinal Ulcerogenic effect in rats at a dose of 300 mg/kg; format: functional
Outline: (§1)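 Normal fed rats were gavaged once daily for three consecutive days at 10–300 mg/kg and killed 24 h after the last dose. Intestines were examined for ulcers, recording incidence per group of 8 and a lesion score (±SE).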

Rattus norvegicus [4] = experiment: Compound was tested for intestinal Ulcerogenic effect in rats, activity expressed as lesion score at a dose of 300 mg/kg; format: functional; outline: as §1
Rattus norvegicus [5] = species on record: Rattus norvegicus; experiment: Delayed Type hypersensitivity (DTH) is measured by increase in ear thickness 24 hours after antigen injection into pinna; format: functional
Rattus norvegicus [6] = experiment: Compound was tested in vivo for antiinflammatory activity against chronic adjuvant arthritic rat by therapeutic inhibition 2 degree paw after peroral administration of 1 mg/kg of dose; format: functional; conditions: route oral
Rattus norvegicus [7] = experiment: Compound was tested in vivo for antiinflammatory activity against chronic adjuvant arthritic rat by therapeutic inhibition 2 degree paw after peroral administration of 3 mg/kg of dose; format: functional; conditions: route oral
Rattus norvegicus [8] = experiment: Compound was tested for intestinal ulcerogenic effect in rats at a dose of 100 mg/kg; format: functional; outline: as §1

In the case of `CCCc1c(O)n(Cc2ccc(F)cc2)c2nc3c(c(=O)n(C)c(=O)n3C)n2c1=O`, the concentration at 0.5 h [1] is reported as 45100 ng/mL, the Relative potency (Rattus norvegicus [2]) is reported as 0.9 and the Ulcer incidence (Rattus norvegicus [3]) is reported as 0 number/group. The Lesion score (Rattus norvegicus [4]) was 0 mm rat-1.

`CC(C)=CCc1c(O)n(Cc2ccccc2)c2nc3c(c(=O)n(C)c(=O)n3C)n2c1=O` showed a DTH (Rattus norvegicus [5]) of 0.0582 mm, an inhibition in vivo at 1 mg/kg (Rattus norvegicus [6]) of 37% and an inhibition in vivo at 3 mg/kg (Rattus norvegicus [7]) of 51%.

For `CC(C)=CCc1c(O)n(Cc2ccc(F)cc2)c2nc3c(c(=O)n(C)c(=O)n3C)n2c1=O`, the Ulcer incidence (Rattus norvegicus [8]) was 0 number/group.
